# Source: ChEMBL document CHEMBL1240522, “Effect of goniothalamin on the development of Ehrlich solid tumor in mice” (Bioorg Med Chem, 2010)
# Activity calls are given as the source filed them. The rule behind the calls is not given here.
# Legend:
# HT-29 = experiment: Cytotoxicity against human HT-29 cells after 48 hrs by sulforhodamine B assay; assay type: functional; settings: HT-29, 48 h
# Method in brief: (§1)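 Cells grown in RPMI 1640 with 5% FBS at 37 °C, 5% CO2, with penicillin/streptomycin. Treated for 48 h with compound in DMSO/RPMI at […]. Fixed with 50% trichloroacetic acid, protein stained with sulforhodamine B and read at 540 nm. TGI (total growth inhibition) obtained by non-linear regression of the concentration–response curves.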
# U-251 = experiment: Cytotoxicity against human U251 cells after 48 hrs by sulforhodamine B assay; assay type: functional; settings: U-251, 48 h; method in brief: as §1
# [1] = Antitumor activity against mouse EAC cells xenografted in BALB/C mouse assessed as inhibition of tumor growth at 100 mg/kg, ip administered every 3 days measured on day 7 relative to control; assay type: functional; settings: Ehrlich, route intraperitoneal
# Method in brief: (§2)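 Ehrlich cells kept as ascites by weekly ip passage of 5 × 10^5 cells in mice. Balb/C mice (n = 8/group) inoculated with 2.5 × 10^6 cells into the right hind footpad. Dosed ip every third day from day 3, vehicle 0.9% saline. Tumour volume taken as plethysmometer paw volume minus basal, every third day to day 15. Reported as % inhibition vs vehicle ± SD; ANOVA.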
# [2] = Antitumor activity against mouse EAC cells xenografted in BALB/C mouse assessed as reduction of tumor weight at 300 mg/kg, ip administered every 3 days measured on day 15 relative to control; assay type: functional; settings: Ehrlich, route intraperitoneal
# Method in brief: (§3)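 Ehrlich footpad tumour model in Balb/C mice (n = 8/group, 2.5 × 10^6 cells) with ip dosing every third day from day 3 in 0.9% saline. Mice sacrificed on day 15 and both hind paws weighed. Relative tumour weight = (tumour paw − healthy paw weight)/body weight. Reported as % inhibition vs vehicle ± SD; ANOVA.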
# [3] = Antitumor activity against mouse EAC cells xenografted in BALB/C mouse assessed as inhibition of tumor growth at 30 mg/kg, ip administered every 3 days measured on day 7 relative to control; assay type: functional; settings: Ehrlich, route intraperitoneal; method in brief: as §2
# Mus musculus [4] = experiment: Antiinflammatory activity in BALB/C mouse assessed as inhibition of carrageenan-induced paw edema at 100 mg/kg, ip administered 30 mins before carrageenan challenge measured before 6 hrs by plethysmometer; assay type: functional, organism-based; parameters: dose 100 mg/kg
# Method in brief: (§4)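 Balb/C mice, n = 8/group. Right hind paw basal volume measured by plethysmometer. Single ip dose in 0.9% saline vehicle, then carrageenan 2.5% injected intraplantar into the right hind footpad 30 min later. Edema taken as measured minus basal volume at 1.5, 3.0, 4.5, 6.0, 24, 48 and 72 h. Expressed as % inhibition vs vehicle ± standard deviation; ANOVA.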
# OVCAR-3 = experiment: Cytotoxicity against human OVCAR-3 cells after 48 hrs by sulforhodamine B assay; assay type: functional; settings: OVCAR-3, 48 h; method in brief: as §1
# Mus musculus [5] = experiment: Antiinflammatory activity in BALB/C mouse assessed as inhibition of carrageenan-induced paw edema at 20 mg/kg, ip administered 30 mins before carrageenan challenge measured before 48 hrs by plethysmometer; assay type: functional, organism-based; parameters: dose 20 mg/kg; method in brief: as §4
# [6] = Antitumor activity against mouse EAC cells xenografted in BALB/C mouse assessed as inhibition of tumor growth at 30 mg/kg, ip administered every 3 days measured on day 15 relative to control; assay type: functional; settings: Ehrlich, route intraperitoneal; method in brief: as §2
# Mus musculus [7] = experiment: Antiinflammatory activity in BALB/C mouse assessed as inhibition of carrageenan-induced paw edema at 30 mg/kg, ip administered 30 mins before carrageenan challenge measured before 48 hrs by plethysmometer; assay type: functional, organism-based; parameters: dose 30 mg/kg; method in brief: as §4
# [8] = Antitumor activity against mouse EAC cells xenografted in BALB/C mouse assessed as reduction of tumor weight at 100 mg/kg, ip administered every 3 days measured on day 15 relative to control; assay type: functional; settings: Ehrlich, route intraperitoneal; method in brief: as §3
# [9] = Antitumor activity against mouse EAC cells xenografted in BALB/C mouse assessed as inhibition of tumor growth at 300 mg/kg, ip administered every 3 days measured on day 15 relative to control; assay type: functional; settings: Ehrlich, route intraperitoneal; method in brief: as §2
# [10] = Antitumor activity against mouse EAC cells xenografted in BALB/C mouse assessed as inhibition of tumor growth at 100 mg/kg, ip administered every 3 days measured on day 15 relative to control; assay type: functional; settings: Ehrlich, route intraperitoneal; method in brief: as §2
# Mus musculus [11] = experiment: Antiinflammatory activity in BALB/C mouse assessed as inhibition of carrageenan-induced paw edema at 100 mg/kg, ip administered 30 mins before carrageenan challenge measured before 24 hrs by plethysmometer; assay type: functional, organism-based; parameters: dose 100 mg/kg; method in brief: as §4
# Mus musculus [12] = experiment: Antiinflammatory activity in BALB/C mouse assessed as inhibition of carrageenan-induced paw edema at 100 mg/kg, ip administered 30 mins before carrageenan challenge measured before 72 hrs by plethysmometer; assay type: functional, organism-based; parameters: dose 100 mg/kg; method in brief: as §4
# [13] = Antitumor activity against mouse EAC cells xenografted in BALB/C mouse assessed as inhibition of tumor growth at 300 mg/kg, ip administered every 3 days measured on day 7 relative to control; assay type: functional; settings: Ehrlich, route intraperitoneal; method in brief: as §2
# Mus musculus [14] = experiment: Acute toxicity in BALB/C mouse assessed as mortality at up to 300 mg/kg, ip after 4 hrs; assay type: organism-based; parameters: dose 300 mg/kg, route intraperitoneal; settings: in vivo
# Method in brief: (§5)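 Balb/C mice (20–35 g) dosed intraperitoneally at 50, 100 and 300 mg/kg. Observed for 4 h, then daily for 14 days, for body weight loss, locomotion, behaviour (agitation, lethargy), respiration, salivation, tearing eyes, cyanosis and mortality.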
# Mus musculus [15] = experiment: Acute toxicity in BALB/C mouse assessed as reduction of body weight at up to 300 mg/kg, ip after 15 days; assay type: organism-based; parameters: dose 300 mg/kg, route intraperitoneal; settings: in vivo, 360 h; method in brief: as §5
# MCF7 = experiment: Cytotoxicity against human MCF7 cells after 48 hrs by sulforhodamine B assay; assay type: functional; settings: MCF7, 48 h; method in brief: as §1
# UACC-62 = experiment: Cytotoxicity against human UACC62 cells after 48 hrs by sulforhodamine B assay; assay type: functional; settings: UACC-62, 48 h; method in brief: as §1
# 786-0 = experiment: Cytotoxicity against human 786-0 cells after 48 hrs by sulforhodamine B assay; assay type: functional; settings: 786-0, 48 h; method in brief: as §1
# NCI-H460 = experiment: Cytotoxicity against human NCI-H460 cells after 48 hrs by sulforhodamine B assay; assay type: functional; settings: NCI-H460, 48 h; method in brief: as §1
# [16] = Cytotoxicity against human PCO3 cells after 48 hrs by sulforhodamine B assay; assay type: functional; settings: PCO3, 48 h; method in brief: as §1
# Mus musculus [17] = experiment: Antiinflammatory activity in BALB/C mouse assessed as inhibition of carrageenan-induced paw edema at 30 mg/kg, ip administered 30 mins before carrageenan challenge measured before 6 hrs by plethysmometer; assay type: functional, organism-based; parameters: dose 30 mg/kg; method in brief: as §4
# Mus musculus [18] = experiment: Antiinflammatory activity in BALB/C mouse assessed as inhibition of carrageenan-induced paw edema at 100 mg/kg, ip administered 30 mins before carrageenan challenge measured after 3 to 4.5 hrs by plethysmometer; assay type: functional, organism-based; parameters: dose 100 mg/kg; method in brief: as §4
# Mus musculus [19] = experiment: Antiinflammatory activity in BALB/C mouse assessed as inhibition of carrageenan-induced paw edema at 300 mg/kg, ip administered 30 mins before carrageenan challenge measured after 48 to 72 hrs by plethysmometer; assay type: functional, organism-based; parameters: dose 300 mg/kg; method in brief: as §4
# [20] = Cytotoxicity against human NCI-ADR-RES cells after 48 hrs by sulforhodamine B assay; assay type: functional; method in brief: as §1
# [21] = Antitumor activity against mouse EAC cells xenografted in BALB/C mouse assessed as reduction of tumor weight at 30 mg/kg, ip administered every 3 days measured on day 15 relative to control; assay type: functional; settings: Ehrlich, route intraperitoneal; method in brief: as §3
# Mus musculus [22] = experiment: Acute toxicity in BALB/C mouse assessed as mortality at up to 300 mg/kg, ip after 15 days; assay type: organism-based; parameters: dose 300 mg/kg, route intraperitoneal; settings: in vivo, 360 h; method in brief: as §5
# [23] = Antitumor activity against mouse EAC cells xenografted in BALB/C mouse assessed as inhibition of increase in tumor volume at 3 mg/kg, ip administered every 3 days measured on day 7 relative to control; assay type: functional; settings: Ehrlich, route intraperitoneal; method in brief: as §2
# [24] = Antitumor activity against mouse EAC cells xenografted in BALB/C mouse assessed as reduction of tumor weight at 3 mg/kg, ip administered every 3 days measured on day 15 relative to control; assay type: functional; settings: Ehrlich, route intraperitoneal; method in brief: as §3
# [25] = Antitumor activity against mouse EAC cells xenografted in BALB/C mouse assessed as inhibition of increase in tumor volume at 3 mg/kg, ip administered every 3 days measured on day 15 relative to control; assay type: functional; settings: Ehrlich, route intraperitoneal; method in brief: as §2
# Mus musculus [26] = experiment: Acute toxicity in BALB/C mouse assessed as reduction of body weight at up to 3 mg/kg, ip after 15 days; assay type: organism-based; parameters: dose 3 mg/kg, route intraperitoneal; settings: in vivo, 360 h
# Method in brief: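 Balb/C mice (n = 8/group) carrying Ehrlich footpad tumours, given ip doses every third day from day 3 (four treatments), vehicle 0.9% saline. Animals weighed and watched for toxicity throughout; body-weight loss recorded at the end of the experiment, day 15.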
# Mus musculus [27] = experiment: Antiinflammatory activity in BALB/C mouse assessed as inhibition of carrageenan-induced paw edema at 5 mg/kg, ip administered 30 mins before carrageenan challenge measured before 24 hrs by plethysmometer; assay type: functional, organism-based; parameters: dose 5 mg/kg; method in brief: as §4
# Mus musculus [28] = experiment: Antiinflammatory activity in ip dosed BALB/C mouse assessed as inhibition of carrageenan-induced paw edema administered 30 mins before carrageenan challenge measured after 24 hrs by plethysmometer; assay type: functional, organism-based; method in brief: as §4
# [29] = Antitumor activity against mouse EAC cells xenografted in BALB/C mouse assessed as reduction of tumor weight at 50 mg/kg, ip administered every 3 days measured on day 15 relative to control; assay type: functional; settings: Ehrlich, route intraperitoneal; method in brief: as §3
# Mus musculus [30] = experiment: Acute toxicity in BALB/C mouse assessed as reduction of body weight at up to 50 mg/kg, ip after 15 days; assay type: organism-based; parameters: dose 50 mg/kg, route intraperitoneal; settings: in vivo, 360 h; method in brief: as §5
# [31] = Antitumor activity against mouse EAC cells xenografted in BALB/C mouse assessed as inhibition of increase in tumor volume at 50 mg/kg, ip administered every 3 days measured on day 15 relative to control; assay type: functional; settings: Ehrlich, route intraperitoneal; method in brief: as §2
# [32] = Antitumor activity against mouse EAC cells xenografted in BALB/C mouse assessed as inhibition of increase in tumor volume at 50 mg/kg, ip administered every 3 days measured on day 13 relative to control; assay type: functional; settings: Ehrlich, route intraperitoneal; method in brief: as §2
SMILES,TGI (HT-29),TGI (U-251),TGI (OVCAR-3),Activity (Mus musculus [14]),TGI (MCF7),TGI (UACC-62),TGI (786-0),TGI (NCI-H460),TGI [16],TGI [20],Activity (Mus musculus [22]),other results
O=C1C=CCC(/C=C/c2ccccc2)O1 (racemic),29.2 µM,18.2 µM,18.8 µM,Non-toxic,22.7 µM,23.2 µM,22.4 µM,36.4 µM,18.2 µM,6.38 µM,Non-toxic,inhibition in vivo at 100 mg/kg [1]: 41.7%; inhibition in vivo at 300 mg/kg [2]: 41.8%; inhibition in vivo at 30 mg/kg [3]: 50%; inhibition (Mus musculus [4]): inactive; inhibition (Mus musculus [5]): Active; inhibition in vivo at 30 mg/kg [6]: 48.5%; inhibition (Mus musculus [7]): Active; inhibition in vivo at 100 mg/kg [8]: 31.6%; inhibition in vivo at 300 mg/kg [9]: 66.7%; inhibition in vivo at 100 mg/kg [10]: 40.9%; inhibition (Mus musculus [11]): Active; inhibition (Mus musculus [12]): Active; inhibition in vivo at 300 mg/kg [13]: 35.7%; Activity (Mus musculus [15]): Non-toxic; inhibition (Mus musculus [17]): inactive; inhibition (Mus musculus [18]): Active; inhibition (Mus musculus [19]): Active; inhibition in vivo at 30 mg/kg [21]: 36.7%
COc1cccc2c1C(=O)c1c(O)c3c(c(O)c1C2=O)C[C@@](O)(C(=O)CO)C[C@@H]3O[C@H]1C[C@H](N)[C@H](O)[C@H](C)O1 [DOXORUBICIN],16.4 µM,1.42 µM,10.2 µM,,11 µM,0.32 µM,7.86 µM,2.37 µM,4.03 µM,2.83 µM,,inhibition in vivo at 3 mg/kg [23]: 42.7%; inhibition in vivo at 3 mg/kg [24]: 28%; inhibition in vivo at 3 mg/kg [25]: 34.7%; Activity (Mus musculus [26]): 2.5 g; inhibition (Mus musculus [27]): Active; inhibition (Mus musculus [28]): Dose-dependent effect
O=C1C=CC[C@H](/C=C/c2ccccc2)O1 [GONIOTHALAMIN],22 µM,13.4 µM,8.31 µM,Non-toxic,21.7 µM,21.6 µM,18.6 µM,32.4 µM,13.5 µM,1.2 µM,Non-toxic,inhibition in vivo at 50 mg/kg [29]: 25.3%; Activity (Mus musculus [30]): Non-toxic; inhibition in vivo at 50 mg/kg [31]: 37.4%; inhibition in vivo at 50 mg/kg [32]: 21.9%
